The values that follow come from ChEMBL document CHEMBL4390662, “Design, synthesis and biological evaluation of novel α-acyloxy carboxamides via Passerini reaction as caspase 3/7 activators” (Eur J Med Chem, 2019).

Values after ≈ are worked out from the molar mass of the structure shown. Active and inactive are the calls of the source. No cut-off for these calls is given here.

Experiment [1] deals with MCF7. Nature of the experiment: Induction of apoptosis in human MCF7 cells assessed as caspase 3/7 activity using DEVD aminoluciferin as substrate at IC50 after 24 hrs […] relative to control. Format: functional. In a few lines: (§1)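 Caspase 3/7 activation measured with Caspase-Glo 3/7 kit using a luminogenic caspase-cleavable substrate. […] Reported as percent activation, mean ± SEM.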

Experiment [2] relates to Candida albicans. The experiment is described as follows: Antimicrobial activity against Candida albicans ATCC 90028 incubated for 24 hrs by microdilution assay. The experiment is classed as functional. In a few lines: (§2)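 Two-fold serial dilutions of test solutions made in Mueller Hinton broth and inoculated. Incubated at 37°C for 24 h. MIC taken as the lowest concentration with no growth. Ciprofloxacin is the antibacterial reference, fluconazole the antifungal one, and DMSO the blank.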

Experiment [3] concerns Candida albicans. The experiment is described as follows: Antimicrobial activity against Candida albicans ATCC 90028 incubated for 48 hrs by agar well diffusion assay. Format: functional. In a few lines:
(§3)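 Nutrient agar spread with 100 µL inoculum: bacteria at 1×10^8 CFU/mL, fungi at 1×10^6 CFU/mL. 10 mm wells loaded with 100 µL of compound in DMSO (final 1 mg/mL). Bacteria incubated 24 h at 37 °C, fungi 48 h at 28 °C. Inhibition zones measured in mm. Ciprofloxacin and fluconazole standards at 1 mg/mL, DMSO negative control.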
(In general: In agar diffusion tests the substance spreads into inoculated agar from a disc or well.)

Experiment [4] has as its system NFS-60. Nature of the experiment: Induction of apoptosis in mouse NFS60 cells assessed as necrotic cells level at IC50 incubated for 72 hrs by annexin V/propidium iodide staining based flow cytometry (reference value: 0.01%). Format: functional. (In general: Flow cytometry measures light scatter and fluorescence of single cells or particles in a stream.)
Experiment [5] concerns MCF7. The experiment is described as follows: Induction of apoptosis in human MCF7 cells assessed as early apoptotic cells at IC50 incubated for 72 hrs by annexin V/propidium iodide staining based flow cytometry (reference value: 0.47 +/- 0.01%). Format: functional.
A further experiment concerns Pseudomonas aeruginosa. Nature of the experiment: Antimicrobial activity against Pseudomonas aeruginosa ATCC 27853 incubated for 24 hrs by agar well diffusion assay. The experiment is classed as functional. The method, boiled down:
as §3

In experiment [6] the test system is HepG2. The experiment is described as follows: Induction of apoptosis in human HepG2 cells assessed as necrotic cells level at IC50 incubated for 72 hrs by annexin V/propidium iodide staining based flow cytometry (reference value: 0.87%). The experiment is classed as functional.
In experiment [7] the test system is NFS-60. Nature of the experiment: Induction of apoptosis in mouse NFS60 cells assessed as late apoptotic cells level at IC50 incubated for 72 hrs by annexin V/propidium iodide staining based flow cytometry (reference value: 0.01%). The experiment is classed as functional.
Experiment [8] concerns HepG2. Nature of the experiment: Induction of apoptosis in human HepG2 cells assessed as caspase 3/7 activity using DEVD aminoluciferin as substrate at IC50 after 24 hrs by fluorescence assay relative to control. Format: functional. In a few lines: as §1
Experiment [9] concerns MCF7. The experiment is described as follows: Induction of apoptosis in human MCF7 cells assessed as induction of cell shape loss by phase contrast inverted fluorescence microscopy. Format: functional, cell-based.
For experiment [10], the system named is Escherichia coli. The experiment is described as follows: Antimicrobial activity against Escherichia coli ATCC 25922 incubated for 24 hrs by microdilution assay. To be noted: ATCC 25922, 24 h. The experiment is classed as functional. The method, boiled down: as §2
(Broth dilution looks for growth in wells or tubes with falling amounts of substance.)

Experiment [11] deals with MCF7. Nature of the experiment: Induction of apoptosis in human MCF7 cells assessed as total apoptotic cells at IC50 incubated for 72 hrs by annexin V/propidium iodide staining based flow cytometry (reference value: 0.48 +/- 0.01%). Format: functional.
Experiment [12] relates to Staphylococcus aureus. Nature of the experiment: Antimicrobial activity against Staphylococcus aureus ATCC 25923 incubated for 24 hrs by agar well diffusion assay. The experiment is classed as functional. In a few lines: as §3
Experiment [13] concerns NFS-60. Nature of the experiment: Induction of apoptosis in mouse NFS60 cells assessed as late apoptotic cells at IC50 incubated for 72 hrs by annexin V/propidium iodide staining based flow cytometry (reference value: 0.015 +/- 0.01%).
Another experiment has as its system Enterococcus faecalis. Nature of the experiment: Antimicrobial activity against Enterococcus faecalis ATCC 29212 incubated for 24 hrs by agar well diffusion assay. The experiment is classed as functional. The method, boiled down:
as §3

The test system of experiment [14] is NFS-60. Nature of the experiment: Induction of apoptosis in mouse NFS60 cells assessed as caspase 3/7 activity using DEVD aminoluciferin as substrate at IC50 after 24 hrs […] relative to control. Format: functional. The method, boiled down: as §1
The test system of experiment [15] is Staphylococcus aureus. The experiment is described as follows: Antimicrobial activity against Staphylococcus aureus ATCC 25923 incubated for 24 hrs by microdilution assay. The experiment is classed as functional. In a few lines:
as §2

In experiment [16] the test system is Escherichia coli. Nature of the experiment: Antimicrobial activity against Escherichia coli ATCC 25922 incubated for 24 hrs by agar well diffusion assay. The experiment is classed as functional. In a few lines: as §3

For the compound `O=C(Cc1ccccc1)OC1(C(=O)Nc2ccc([N+](=O)[O-])cc2)CCCCC1`, the Activity in the experiment on MCF7 [1] was found to be 43.04%; in the experiment with NFS-60 [4], 14.8%; in the experiment on MCF7 [5], 11.885%; with HepG2 [6], 7.13%; with NFS-60 [7], 18.21%; in the experiment with HepG2 [8] it was 47.64%. The Activity with MCF7 [11] is given as 33.98%; in the experiment on NFS-60 [13], 20.09%; in the experiment with NFS-60 [14] it was 45.41%. Besides, the MIC entry in the experiment with Candida albicans [2] and in the experiment on Staphylococcus aureus [15] was “inactive” each time. For the same compound, the “diameter of the inhibition zone (DIZ)” value in the experiment on Candida albicans [3], with Staphylococcus aureus [12] and in the experiment with Enterococcus faecalis was “inactive” throughout. In addition, the “diameter of the inhibition zone (DIZ)” value in the experiment with Pseudomonas aeruginosa came out at 15 mm; in the experiment on Escherichia coli [16] it was 16 mm. In addition, the result in the experiment with MCF7 [9] was Active. Inhibition of growth against Escherichia coli [10] (MIC) required 2680 µM (≈ 1020 µg/mL).
For the compound `O=C(OC1(C(=O)Nc2ccc([N+](=O)[O-])cc2)CCCCC1)c1ccc([N+](=O)[O-])cc1`, the Activity stood at 50.94% in the experiment with MCF7 [1]; 24.58% in the experiment on NFS-60 [4]; 24.065% in the experiment with MCF7 [5]; 19.9% in the experiment with HepG2 [6]; 17.56% in the experiment on NFS-60 [7]; 50.68% in the experiment with HepG2 [8]. In addition, the figures for the Activity in the experiment on MCF7 [11], with NFS-60 [13] and in the experiment with NFS-60 [14] were 44.505%, 18.965% and 49.59%, respectively. The result in the experiment with MCF7 [9] was Active.
Consider `O=C(OC1(C(=O)Nc2ccc([N+](=O)[O-])cc2)CCCCC1)C(O)c1ccccc1` (stereo unspecified), for which the Activity with MCF7 [1] is recorded as 55.04%; in the experiment with NFS-60 [4] it was 21.74%; in the experiment with MCF7 [5], 22.345%; in the experiment on HepG2 [6], 7.11%; in the experiment on NFS-60 [7], 22.89%; in the experiment with HepG2 [8] it was 53.64%. Further, the Activity in the experiment on MCF7 [11] was determined as 53.129%; in the experiment on NFS-60 [13], 23.645%; in the experiment on NFS-60 [14] it was 52.835%. In addition, the MIC result with Candida albicans [2] and in the experiment on Staphylococcus aureus [15] was “inactive” throughout. Also, the “diameter of the inhibition zone (DIZ)” value in the experiment with Candida albicans [3], in the experiment on Staphylococcus aureus [12] and in the experiment with Enterococcus faecalis was “inactive” each time. For the same compound, the figures for the “diameter of the inhibition zone (DIZ)” value in the experiment on Pseudomonas aeruginosa and in the experiment on Escherichia coli [16] were 14 mm and 16 mm, respectively. Further, the outcome in the experiment with MCF7 [9] was Active. The MIC in the experiment on Escherichia coli [10] was found to be 2570 µM (≈ 1020 µg/mL).

In general, MIC refers to the least concentration at which growth counts as inhibited.
